According to ChEMBL document CHEMBL1141217, “cycloSal-PMEA and cycloAmb-PMEA: potentially new phosphonate prodrugs based on the cycloSal-pronucleotide approach” (J Med Chem, 2005):
Activity calls are given as the source filed them. The rule behind the calls is not given here.

Legend:
[1] = Half life in CEM/O cells; format: ADME, cell-based; conditions: human, CEM/O cells (CCRF-CEM cell line)
Method in brief: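 Triester (1.5 mM stock in DMSO) incubated with CEM cell extract plus MgCl2 (70 mM stock) for 8 h. Stopped with acidic methanol, 5 min at 0 °C, centrifuged and filtered; supernatant analysed by reversed-phase HPLC with UV at 250 nm.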

[2] = Chemical stability in phosphate buffer at pH 7.3; format: physicochemical; conditions: read-out: Stability (converted)
Method in brief: (§1)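 Triesters hydrolysed at 37 °C in phosphate buffer pH 7.3 or citrate buffer pH 2.0, with AZT as internal standard; final 0.96 mM triester, 24.8 mM buffer. Aliquots quenched with glacial acetic acid and frozen, then analysed by reversed-phase HPLC with UV at 250 nm. t1/2 from rate constants of starting-triester peak decay; mean of duplicates.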

[3] = Inhibitory activity against human acetyl cholinesterase
[4] = target: Cholinesterase (Homo sapiens, UniProt P06276); experiment: Inhibitory activity against human butyryl cholinesterase
Sequence of Cholinesterase (P06276 whole entry): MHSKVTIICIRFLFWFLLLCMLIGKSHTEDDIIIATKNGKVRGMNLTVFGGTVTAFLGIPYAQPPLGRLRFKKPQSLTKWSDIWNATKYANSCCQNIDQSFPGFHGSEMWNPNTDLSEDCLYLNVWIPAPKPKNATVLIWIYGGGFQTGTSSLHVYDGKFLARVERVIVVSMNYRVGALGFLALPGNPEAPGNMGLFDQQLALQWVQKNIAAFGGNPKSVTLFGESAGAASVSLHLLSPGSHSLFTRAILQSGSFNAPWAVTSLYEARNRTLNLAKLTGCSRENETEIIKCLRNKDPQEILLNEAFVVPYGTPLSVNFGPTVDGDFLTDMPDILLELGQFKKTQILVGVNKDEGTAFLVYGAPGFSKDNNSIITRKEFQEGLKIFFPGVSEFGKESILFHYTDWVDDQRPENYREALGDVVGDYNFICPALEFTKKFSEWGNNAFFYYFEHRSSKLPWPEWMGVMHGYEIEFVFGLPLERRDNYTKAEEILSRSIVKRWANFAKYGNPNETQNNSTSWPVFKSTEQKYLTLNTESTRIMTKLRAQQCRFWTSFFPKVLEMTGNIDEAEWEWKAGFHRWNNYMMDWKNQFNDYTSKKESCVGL

[5] = system: Human immunodeficiency virus 2; experiment: Antiviral potency against HIV2 in CEM/O cells; format: functional, organism-based; conditions: Human immunodeficiency virus 2, CEM/O
Method in brief: (§2)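 CEM cells at 4×10^5 cells/mL infected with HIV-1 or HIV-2 (ROD) at ~100 CCID50 per mL; virus stocks from infected MT-4 cell supernatants. Infected cells mixed with serial compound dilutions. After 4–5 days, giant cell formation scored microscopically; EC50 = concentration giving 50% protection.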

[6] = system: Human immunodeficiency virus 1; experiment: Antiviral potency against HIV1 in CEM/O cells; format: functional, organism-based; conditions: Human immunodeficiency virus 1, CEM/O; method in brief: as §2
[7] = system: CCRF-CEM; experiment: Cytotoxicity against CEM/O cells; format: functional; conditions: Homo sapiens
[8] = LogP using HPLC method; format: physicochemical
[9] = Chemical stability in citrate buffer at pH 2.0; format: physicochemical; method in brief: as §1

| Compound | half-life [1] | half-life [2] | Activity [3] | IC50 [4] | EC50 [5] | EC50 [6] | CC50 [7] | logP [8] | Stability [9] |
| --- | --- | --- | --- | --- | --- | --- | --- | --- | --- |
| Nc1ncnc2c1ncn2CCOCP1(=O)OCc2ccccc2O1 (stereo unspecified) | 0.1 h | 0.09 h | inactive | > 50 µM | – | – | – | – | – |
| CC(C)(C)C(=O)OCOP(=O)(COCCn1cnc2c(N)ncnc21)OCOC(=O)C(C)(C)C [ADEFOVIR DIPIVOXIL] | – | 14.7 h | – | – | 0.075 µM | 0.18 µM | 0.74 µM | – | – |
| Nc1ncnc2c1ncn2CCOCP1(=O)Nc2cccc(F)c2CO1 (stereo unspecified) | – | 1.3 h | inactive | > 50 µM | 26 µM | 28 µM | 244 µM | 0.49 | – |
| Nc1ncnc2c1ncn2CCOCP(=O)(O)O [ADEFOVIR] | – | – | – | – | 10 µM | 10 µM | 50 µM | – | – |
| Nc1ncnc2c1ncn2CCOCP1(=O)Nc2ccccc2CO1 (stereo unspecified) | – | 4 h | inactive | > 50 µM | 21 µM | 20 µM | 183 µM | 0.23 | 9.6 h |
| Cc1cccc2c1OP(=O)(COCCn1cnc3c(N)ncnc31)OC2 (stereo unspecified) | 0.6 h | 0.56 h | inactive | > 50 µM | – | – | – | – | – |
| CC(C)(C)c1cccc2c1OP(=O)(COCCn1cnc3c(N)ncnc31)OC2 (stereo unspecified) | 3 h | 4.05 h | inactive | > 50 µM | 4.5 µM | 3 µM | 29 µM | 0.47 | 23.7 h |
| Cc1cccc2c1NP(=O)(COCCn1cnc3c(N)ncnc31)OC2 (stereo unspecified) | – | 21.3 h | inactive | > 50 µM | 56 µM | 29 µM | > 250 µM | 0.45 | 29 h |
| CC(C)(C)c1cc2c(c(C(C)(C)C)c1)OP(=O)(COCCn1cnc3c(N)ncnc31)OC2 (stereo unspecified) | 3 h | 3.05 h | inactive | > 50 µM | 5.3 µM | 5.5 µM | 17 µM | 1.72 | 9.6 h |
